Experimental data reported in ChEMBL document CHEMBL2434855, “Aggrecanase-2 inhibitors based on the acylthiosemicarbazide zinc-binding group” (Eur J Med Chem, 2013).

Columns and labels:
[1] = molecular target: T1, A disintegrin and metalloproteinase with thrombospondin motifs 5 (Homo sapiens, UniProt Q9UNA0); assay: Inhibition of human recombinant ADAMTS-5 using QTVTWPDMELPLPRNITEGEARGSVIL-TVKPIFEVSPSPL(biotinyl)K as substrate incubated 10 mins prior to substrate addition measured after 3 hrs by spectrophotometry
T1 sequence (Q9UNA0 whole entry): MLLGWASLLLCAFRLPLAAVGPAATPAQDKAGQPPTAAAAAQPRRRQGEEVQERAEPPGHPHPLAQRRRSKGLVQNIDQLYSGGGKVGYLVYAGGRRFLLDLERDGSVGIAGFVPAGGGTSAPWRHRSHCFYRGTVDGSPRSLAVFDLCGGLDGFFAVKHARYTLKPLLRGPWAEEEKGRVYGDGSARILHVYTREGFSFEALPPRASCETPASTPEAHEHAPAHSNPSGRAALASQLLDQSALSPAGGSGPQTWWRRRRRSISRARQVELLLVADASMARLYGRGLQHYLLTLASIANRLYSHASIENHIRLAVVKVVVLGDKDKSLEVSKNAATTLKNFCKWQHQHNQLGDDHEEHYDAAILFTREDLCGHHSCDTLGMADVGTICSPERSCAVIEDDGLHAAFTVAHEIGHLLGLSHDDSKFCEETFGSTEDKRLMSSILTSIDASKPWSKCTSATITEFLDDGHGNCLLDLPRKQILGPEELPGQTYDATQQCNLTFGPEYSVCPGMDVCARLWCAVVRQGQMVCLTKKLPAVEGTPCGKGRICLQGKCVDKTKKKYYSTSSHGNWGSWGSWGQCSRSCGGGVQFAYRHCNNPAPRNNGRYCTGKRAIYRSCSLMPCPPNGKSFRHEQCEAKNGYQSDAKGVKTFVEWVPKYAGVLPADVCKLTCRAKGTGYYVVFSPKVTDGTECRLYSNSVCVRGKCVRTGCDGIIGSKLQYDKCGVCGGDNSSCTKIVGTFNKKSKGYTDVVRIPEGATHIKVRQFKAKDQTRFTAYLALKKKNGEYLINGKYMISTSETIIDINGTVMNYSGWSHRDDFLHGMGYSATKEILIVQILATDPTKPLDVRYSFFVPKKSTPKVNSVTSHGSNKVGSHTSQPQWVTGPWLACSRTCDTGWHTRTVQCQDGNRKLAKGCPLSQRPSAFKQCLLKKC

[2] = molecular target: T2, A disintegrin and metalloproteinase with thrombospondin motifs 4 (Homo sapiens, UniProt O75173); assay: Inhibition of human recombinant ADAMTS-4 using QTVTWPDMELPLPRNITEGEARGSVIL-TVKPIFEVSPSPL(biotinyl)K as substrate incubated for 10 mins prior to substrate addition measured after 3 hrs by spectrophotometry
T2 sequence (O75173 whole entry): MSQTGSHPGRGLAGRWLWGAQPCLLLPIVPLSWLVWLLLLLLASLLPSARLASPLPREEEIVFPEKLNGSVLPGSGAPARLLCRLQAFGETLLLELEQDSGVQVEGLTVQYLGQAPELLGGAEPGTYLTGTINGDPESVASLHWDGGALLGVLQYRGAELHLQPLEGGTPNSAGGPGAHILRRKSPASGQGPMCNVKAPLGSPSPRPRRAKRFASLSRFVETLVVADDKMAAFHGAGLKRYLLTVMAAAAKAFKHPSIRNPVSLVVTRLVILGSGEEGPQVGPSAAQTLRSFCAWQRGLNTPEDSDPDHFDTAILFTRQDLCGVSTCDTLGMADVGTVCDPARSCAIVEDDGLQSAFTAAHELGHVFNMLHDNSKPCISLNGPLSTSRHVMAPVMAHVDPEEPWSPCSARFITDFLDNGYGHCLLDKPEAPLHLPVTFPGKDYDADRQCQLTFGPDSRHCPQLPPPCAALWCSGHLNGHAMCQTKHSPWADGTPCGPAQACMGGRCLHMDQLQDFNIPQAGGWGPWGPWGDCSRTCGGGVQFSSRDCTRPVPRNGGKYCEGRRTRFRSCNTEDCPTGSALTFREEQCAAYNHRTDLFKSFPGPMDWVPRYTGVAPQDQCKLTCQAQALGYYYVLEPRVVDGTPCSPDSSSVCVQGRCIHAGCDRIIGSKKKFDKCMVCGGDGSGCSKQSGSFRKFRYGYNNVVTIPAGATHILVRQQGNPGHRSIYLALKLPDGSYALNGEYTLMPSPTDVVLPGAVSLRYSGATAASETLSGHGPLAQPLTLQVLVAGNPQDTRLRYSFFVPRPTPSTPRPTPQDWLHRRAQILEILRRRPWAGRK
Method in brief: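 It was then added to streptavidin wells coated with the biotinylated 41-mer aggrecan peptide and reacted for 3 h at 37 °C. Cleavage product was detected by BC-3 anti-ARGxx ELISA with HRP and TMB, read at 450 nm.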

[3] = molecular target: T3, A disintegrin and metalloproteinase with thrombospondin motifs 5 (Homo sapiens) (UniProt Q9UNA0); assay: Inhibition of human recombinant ADAMTS-5 using QTVTWPDMELPLPRNITEGEARGSVIL-TVKPIFEVSPSPL(biotinyl)K as substrate at 100 uM incubated 10 mins prior to substrate addition measured after 3 hrs by spectrophotometry
T3 sequence (whole entry): T1 sequence (Q9UNA0 whole entry)

[4] = Solubility of the compound at 100 uM; format: physicochemical
[5] = molecular target: T3, A disintegrin and metalloproteinase with thrombospondin motifs 5 (Homo sapiens); assay: Inhibition of human recombinant ADAMTS-5 using bovine articular aggrecan as substrate incubated 20 mins prior to substrate addition measured after 48 hrs by spectrophotometry
Method in brief: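 ADAMTS-5 (3.4 µL of 600 nM stock) was pre-incubated 20 min at 37 °C with compound or 4% DMSO vehicle in Tris/NaCl/CaCl₂/Brij35, pH 7.5. Bovine articular aggrecan (50 µg/mL final) was added for 48 h at 37 °C, then stopped with EDTA. Samples were bound to PVDF and digested with chondroitinase ABC and keratanase. The ARGSVIL neoepitope was detected by BC-3 ELISA with TMB, read at 450 nm.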

Structure (SMILES) | IC50 [1] [nM] | also measured
O=C(COc1ccc(C(F)(F)F)cc1)NNC(=S)NCc1ccc(-c2ccccc2)cc1 | 1700 | 
O=C(NNC(=S)NCc1ccc(-c2ccccc2)cc1)C1CNc2cc(Cl)ccc2O1 (stereo not given) | 3300 | 
O=C(COc1ccc(Cl)cc1)NNC(=S)NCCCc1ccccc1 | 1400 | IC50 [2]: 2000 nM
O=C(CNc1ccc(Cl)cc1)NNC(=S)NCc1ccc(-c2ccccc2)cc1 | 6300 | 
O=C(Cc1nc(-c2ccccc2)no1)NNC(=S)NCCCCC1CCCCC1 | 340 | 
O=C(Cc1nc(-c2cnccn2)no1)NNC(=S)NCCCCC1CCCCC1 | 3100 | 
O=C(COc1ccc(Cl)cc1)NNC(=S)NCCCn1ccnc1 | 1600 | 
O=C(COc1ccc(Cl)cc1)NNC(=S)NCc1cccc(-c2ccccc2)c1 | 2300 | 
O=C(COc1ccc2ccccc2c1)NNC(=S)NCc1ccc(-c2ccccc2)cc1 | 3200 | 
O=C(COc1ccc(Cl)cc1)NNC(=S)NCc1cccnc1 | 100000 | inhibition [3]: 50%
CN(NC(=S)NCCCCC1CCCCC1)C(=O)COc1ccc(Cl)cc1 | > 100000 | inhibition [3]: < 30%
O=C(COc1ccc(-c2ccccc2)cc1)NNC(=S)NCc1ccc(-c2ccccc2)cc1 | 60000 | solubility [4]: Insoluble
O=C(COc1ccc(C(F)(F)F)cc1)NNC(=S)NCCCCC1CCCCC1 | 540 | IC50 [2]: 610 nM
O=C(COc1ccc([N+](=O)[O-])cc1)NNC(=S)NCCCCC1CCCCC1 | 810 | IC50 [2]: 790 nM
O=C(COc1ccc(Cl)cc1)NCC(=S)NCc1ccc(-c2ccccc2)cc1 | > 100000 | inhibition [3]: < 30%
CC(C)(Oc1ccc(Cl)cc1)C(=O)NNC(=S)NCc1ccc(-c2ccccc2)cc1 | 6900 | 
O=C(COc1ccc(Cl)cc1)NNC(=S)N1CCC(Cc2ccccc2)CC1 | 1600 | 
O=C(COc1cccc(Cl)c1)NNC(=S)NCc1ccc(-c2ccccc2)cc1 | 2100 | 
O=C(COc1ccc(OCc2ccccc2)cc1)NNC(=S)NCc1ccc(-c2ccccc2)cc1 | 1000 | 
CC(=O)NNC(=S)NCCCCC1CCCCC1 | > 100000 | inhibition [3]: < 20%
O=C(COc1ccc(Cl)cc1)Nn1ccn(Cc2ccc(-c3ccccc3)cc2)c1=S | > 100000 | inhibition [3]: < 30%
O=C(COc1ccc(Cl)cc1)NCC(S)C(=O)NCCc1ccccc1 (stereo not given) | 8700 | 
CN(NC(=S)NCc1ccc(-c2ccccc2)cc1)C(=O)COc1ccc(Cl)cc1 | > 100000 | inhibition [3]: < 30%

Structure (SMILES) | IC50 [1] [nM] | also measured
O=C(Cc1ccc(-c2ccccc2)cc1)NNC(=S)NCCc1ccc(Cl)cc1 | 5200 | 
O=C(COc1ccc(Cl)cc1)NNC(=S)NCc1ccccc1-c1ccccc1 | 490 | IC50 [2]: 2900 nM
O=C(NNC(=S)NCCCCC1CCCCC1)C1CNc2cc(Cl)ccc2O1 (stereo not given) | 1260 | 
O=C(COc1ccccc1)NNC(=S)NCCCCC1CCCCC1 | > 100000 | inhibition [3]: < 20%
COc1ccc(OCC(=O)NNC(=S)NCc2ccc(-c3ccccc3)cc2)cc1 | 1700 | 
O=C(COc1ccc(F)cc1)NNC(=S)NCc1ccc(-c2ccccc2)cc1 | 100000 | inhibition [3]: 49%
O=C(COc1ccc(Cl)cc1)NNC(=S)NCCCCc1ccccc1 | 1000 | 
COc1ccc(OCC(=O)NNC(=S)NCCCCC2CCCCC2)cc1 | > 100000 | inhibition [3]: 50%
O=C(NNC(=S)NCc1ccc(-c2ccccc2)cc1)c1ccc(Cl)cc1 | 700 | IC50 [2]: 1600 nM
O=C(COc1ccccc1Cl)NNC(=S)NCc1ccc(-c2ccccc2)cc1 | 1900 | 
O=C(COc1ccc([N+](=O)[O-])cc1)NNC(=S)NCc1ccc(-c2ccccc2)cc1 | 4000 | 
O=C(COc1cccc2ccccc12)NNC(=S)NCc1ccc(-c2ccccc2)cc1 | 4100 | 
O=C(COc1cccc2ccccc12)NNC(=S)NCCCCC1CCCCC1 | 880 | IC50 [2]: 1000 nM
O=C(COc1ccccc1)NNC(=S)NCc1ccc(-c2ccccc2)cc1 | 10000 | 
O=C(COc1ccc(Cl)cc1)NNC(=S)NCc1ccc(-c2ccccc2)cc1 | 1200 | 
O=C(COc1ccc(Cl)cc1)NNC(=S)NCc1ccccc1 | 12600 | 
CN(CCCCc1ccccc1)C(=S)NNC(=O)COc1ccc(Cl)cc1 | 1100 | IC50 [2]: 1500 nM
O=C(NNC(=S)NCCCCC1CCCCC1)c1ccc(Cl)cc1 | 670 | IC50 [2]: 1400 nM; inhibition [5]: Dose-dependent effect
O=C(COc1ccc(Cl)c(Cl)c1)NNC(=S)NCc1ccc(-c2ccccc2)cc1 | 1200 | 
O=C(COc1ccc(Cl)cc1Cl)NNC(=S)NCc1ccc(-c2ccccc2)cc1 | 1200 | 
O=C(COc1ccc(Cl)cc1)NNC(=S)NCCc1ccccc1 | 2800 | 
O=C(Cc1ccc(-c2ccccc2)cc1)NNC(=S)NCCCCC1CCCCC1 | 300 | IC50 [2]: 730 nM
